Measured values as given in ChEMBL document CHEMBL4431389, “Optimisation of a novel series of potent and orally bioavailable azanaphthyridine SYK inhibitors” (Bioorg Med Chem Lett, 2016).

Assays:
[1] = target: T1, Tyrosine-protein kinase SYK (Homo sapiens, UniProt P43405); assay: Inhibition of N-terminal 6His-tagged full length human recombinant SYK expressed in baculovirus using Biotin-AAAEEIYGEI as substrate after 60 mins by TR-FRET assay
[2] = target: T1, Tyrosine-protein kinase SYK; assay: Inhibition of SYK in human B cells assessed as suppression of anti-IgM-induced CD69 surface expression preincubated for 30 mins followed by anti-IgM addition measured after 3.5 hrs by flow cytometric analysis; assay type: cell-based
[3] = target: Voltage-gated inwardly rectifying potassium channel KCNH2 (Homo sapiens, UniProt Q12809); assay: Inhibition of human ERG expressed in CHOK1 cell membranes after 2 hrs by cy3b-dofetilide-based fluorescence polarization assay
[4] = target: albumin (Homo sapiens, UniProt P02768); assay: Binding affinity to human serum albumin by HPLC analysis; assay type: ADME; conditions: read-out: PB (converted)
[5] = target: Vascular endothelial growth factor receptor 2 (Homo sapiens, UniProt P35968); assay: Inhibition of KDR (unknown origin)
[6] = target: Tyrosine-protein kinase JAK1 (Homo sapiens, UniProt P23458); assay: Inhibition of JAK1 (unknown origin)
[7] = target: Aurora kinase B (Homo sapiens, UniProt Q96GD4); assay: Inhibition of N-terminal-6His-tagged full length human Aurora B expressed in baculovirus using 5FAM-PKA-tide as substrate after 120 mins by fluorescence polarization assay
[8] = Lipophilicity, log D of the compound by chromatographic method; assay type: physicochemical
[9] = target: Leucine-rich repeat serine/threonine-protein kinase 2 (Homo sapiens, UniProt Q5S007); assay: Inhibition of LRRK2 (unknown origin)
[10] = test system: Rattus norvegicus; assay: (§1) In vivo inhibition of SYK-stimulated Fc-gamma receptor mediated immune complex activation in po dosed CD rat assessed as reduction in cutaneous reverse passive Arthus reaction preincubated for 1 hr followed by ovalbumin challenge with Evans blue dye measured after 4 hrs by spectrophotometric analysis; assay type: functional, organism-based
Summary of the method: (§2)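 Male CD rats (175–200 g, 8 per group, observer blind) got an oral suspension in 1% methylcellulose 1 h before challenge, with blood sampled for exposure. Challenge was iv 1% ovalbumin in saline (10 mg/kg) with 1% Evans blue. Ten min later, under isoflurane, rabbit anti-OVA IgG went intradermally at three left sites, control rabbit IgG on the right. At 4 h, 12 mm skin punches went into formamide, 16 h at 80 °C.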

[11] = test system: Rattus norvegicus; assay: as §1, with “in” for “in po dosed”, “reaction at 10 mg/kg, po” for “reaction”; assay type: functional; summary of the method: as §2
[12] = test system: Rattus norvegicus; assay: as §1, with “in” for “in po dosed”, “reaction at 30 mg/kg, po” for “reaction”; assay type: functional; summary of the method: as §2
[13] = Genotoxicity in Salmonella typhimurium TA1537 at 5000 ug/plate in presence of metabolic activation by Ames test; assay type: toxicity; conditions: salmonella enterica subsp. enterica serovar typhimurium
[14] = Half life in rat at 3 mg/kg, po or 1 mg/kg, iv; assay type: ADME, organism-based; conditions: in vivo
Summary of the method: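 Screening PK in rats: oral dosing at 3 mg/kg (n = 3) and intravenous dosing at 1 mg/kg (n = 1). Blood clearance, volume of distribution at steady state, half-life and oral bioavailability were derived from these profiles.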

[15] = target: Tyrosine-protein kinase BTK (Homo sapiens, UniProt Q06187); assay: Inhibition of BTK (unknown origin)
[16] = Genotoxicity in Salmonella typhimurium TA1537 at 5000 ug/plate in absence of metabolic activation by Ames test; assay type: toxicity; conditions: salmonella enterica subsp. enterica serovar typhimurium
[17] = Cmax in rat at 3 mg/kg, po; assay type: ADME, organism-based; design: dose 3 mg/kg, route oral; conditions: in vivo
[18] = AUC in rat at 3 mg/kg, po; assay type: ADME, organism-based; conditions: in vivo
[19] = Dissociation constant, pKa of the compound; assay type: physicochemical

Voltage-gated inwardly rectifying potassium channel KCNH2, sequence (Q12809 whole entry): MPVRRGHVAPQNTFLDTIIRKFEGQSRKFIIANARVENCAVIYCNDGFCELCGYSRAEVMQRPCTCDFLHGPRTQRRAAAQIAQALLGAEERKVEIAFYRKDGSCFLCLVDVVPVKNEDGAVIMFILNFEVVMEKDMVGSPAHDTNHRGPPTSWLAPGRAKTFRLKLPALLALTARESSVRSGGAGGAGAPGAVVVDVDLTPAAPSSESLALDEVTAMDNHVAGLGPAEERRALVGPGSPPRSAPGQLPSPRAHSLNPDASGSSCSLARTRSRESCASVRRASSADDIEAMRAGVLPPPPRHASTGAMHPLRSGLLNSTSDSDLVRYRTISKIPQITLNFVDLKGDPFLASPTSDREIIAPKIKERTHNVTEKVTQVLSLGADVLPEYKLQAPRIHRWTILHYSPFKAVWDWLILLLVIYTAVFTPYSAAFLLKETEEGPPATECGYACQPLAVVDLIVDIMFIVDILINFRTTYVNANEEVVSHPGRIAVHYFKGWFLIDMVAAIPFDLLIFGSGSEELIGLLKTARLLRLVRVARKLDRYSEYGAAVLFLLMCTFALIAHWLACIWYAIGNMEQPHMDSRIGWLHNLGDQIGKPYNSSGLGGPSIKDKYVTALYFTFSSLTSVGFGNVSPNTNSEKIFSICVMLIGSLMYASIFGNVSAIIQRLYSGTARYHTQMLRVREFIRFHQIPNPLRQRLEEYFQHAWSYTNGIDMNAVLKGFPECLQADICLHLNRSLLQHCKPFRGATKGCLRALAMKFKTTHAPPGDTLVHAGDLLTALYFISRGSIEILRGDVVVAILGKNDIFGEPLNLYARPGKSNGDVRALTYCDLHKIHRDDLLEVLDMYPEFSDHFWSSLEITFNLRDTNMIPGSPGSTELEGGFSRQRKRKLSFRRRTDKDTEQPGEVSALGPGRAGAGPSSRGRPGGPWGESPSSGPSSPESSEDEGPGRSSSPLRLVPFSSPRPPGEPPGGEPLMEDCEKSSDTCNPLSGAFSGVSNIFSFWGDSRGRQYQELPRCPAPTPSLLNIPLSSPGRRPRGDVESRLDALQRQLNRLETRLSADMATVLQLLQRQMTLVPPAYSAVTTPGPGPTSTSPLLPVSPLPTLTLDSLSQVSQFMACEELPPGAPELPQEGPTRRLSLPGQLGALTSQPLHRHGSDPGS
albumin, sequence (P02768 whole entry): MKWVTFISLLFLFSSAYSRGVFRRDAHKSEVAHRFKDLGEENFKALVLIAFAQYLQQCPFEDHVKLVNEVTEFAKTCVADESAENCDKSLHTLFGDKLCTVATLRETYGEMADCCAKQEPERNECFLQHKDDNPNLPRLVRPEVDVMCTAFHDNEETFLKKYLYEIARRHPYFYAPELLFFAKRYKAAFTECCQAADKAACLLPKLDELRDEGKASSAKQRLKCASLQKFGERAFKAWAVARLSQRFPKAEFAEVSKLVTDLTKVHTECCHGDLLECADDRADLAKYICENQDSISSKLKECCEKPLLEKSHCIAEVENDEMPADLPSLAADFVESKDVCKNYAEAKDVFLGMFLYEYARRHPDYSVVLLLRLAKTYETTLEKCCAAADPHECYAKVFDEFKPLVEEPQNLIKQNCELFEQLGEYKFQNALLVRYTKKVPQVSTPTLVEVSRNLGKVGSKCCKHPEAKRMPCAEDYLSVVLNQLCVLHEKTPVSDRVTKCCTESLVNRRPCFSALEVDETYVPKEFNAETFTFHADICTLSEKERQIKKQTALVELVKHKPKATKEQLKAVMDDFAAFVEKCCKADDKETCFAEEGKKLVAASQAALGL
Aurora kinase B, sequence (Q96GD4 whole entry): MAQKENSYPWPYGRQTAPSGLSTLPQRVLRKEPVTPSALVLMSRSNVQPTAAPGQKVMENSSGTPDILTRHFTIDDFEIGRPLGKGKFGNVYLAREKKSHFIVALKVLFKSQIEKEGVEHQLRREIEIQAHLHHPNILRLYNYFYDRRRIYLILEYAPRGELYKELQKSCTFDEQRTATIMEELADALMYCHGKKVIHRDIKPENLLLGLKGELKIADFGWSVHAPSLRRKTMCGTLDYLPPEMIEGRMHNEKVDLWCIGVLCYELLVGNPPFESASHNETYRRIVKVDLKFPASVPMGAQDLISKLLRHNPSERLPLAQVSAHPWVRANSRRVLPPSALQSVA
Tyrosine-protein kinase JAK1, sequence (P23458 whole entry): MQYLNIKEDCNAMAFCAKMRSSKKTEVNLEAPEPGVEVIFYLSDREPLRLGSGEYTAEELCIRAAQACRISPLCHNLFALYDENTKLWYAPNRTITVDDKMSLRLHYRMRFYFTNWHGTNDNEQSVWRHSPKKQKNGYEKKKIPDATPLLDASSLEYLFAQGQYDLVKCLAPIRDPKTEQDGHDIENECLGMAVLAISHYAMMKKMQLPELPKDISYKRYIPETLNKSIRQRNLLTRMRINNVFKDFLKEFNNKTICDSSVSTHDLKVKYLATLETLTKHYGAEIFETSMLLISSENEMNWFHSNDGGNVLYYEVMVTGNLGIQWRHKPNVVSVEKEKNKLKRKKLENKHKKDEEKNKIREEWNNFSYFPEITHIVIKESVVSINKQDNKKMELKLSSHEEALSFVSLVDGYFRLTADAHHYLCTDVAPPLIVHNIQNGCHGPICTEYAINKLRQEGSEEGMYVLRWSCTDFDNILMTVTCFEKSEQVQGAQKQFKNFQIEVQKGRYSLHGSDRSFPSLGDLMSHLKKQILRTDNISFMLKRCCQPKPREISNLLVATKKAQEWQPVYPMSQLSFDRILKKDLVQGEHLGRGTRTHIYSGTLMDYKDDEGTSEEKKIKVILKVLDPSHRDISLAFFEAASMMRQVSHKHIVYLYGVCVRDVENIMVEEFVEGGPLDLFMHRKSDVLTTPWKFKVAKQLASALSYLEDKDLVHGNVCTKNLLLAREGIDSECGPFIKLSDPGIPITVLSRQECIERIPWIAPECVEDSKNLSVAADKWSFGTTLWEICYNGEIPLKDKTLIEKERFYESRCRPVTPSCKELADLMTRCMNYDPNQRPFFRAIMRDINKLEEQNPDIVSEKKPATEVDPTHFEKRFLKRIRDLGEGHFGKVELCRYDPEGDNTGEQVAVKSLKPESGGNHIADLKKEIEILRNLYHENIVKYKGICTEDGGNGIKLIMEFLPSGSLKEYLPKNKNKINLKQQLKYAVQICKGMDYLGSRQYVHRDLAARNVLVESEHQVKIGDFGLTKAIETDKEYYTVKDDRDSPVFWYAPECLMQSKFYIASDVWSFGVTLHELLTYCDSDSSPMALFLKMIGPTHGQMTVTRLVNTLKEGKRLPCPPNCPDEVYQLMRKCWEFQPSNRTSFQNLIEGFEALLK
Vascular endothelial growth factor receptor 2, sequence (P35968 whole entry): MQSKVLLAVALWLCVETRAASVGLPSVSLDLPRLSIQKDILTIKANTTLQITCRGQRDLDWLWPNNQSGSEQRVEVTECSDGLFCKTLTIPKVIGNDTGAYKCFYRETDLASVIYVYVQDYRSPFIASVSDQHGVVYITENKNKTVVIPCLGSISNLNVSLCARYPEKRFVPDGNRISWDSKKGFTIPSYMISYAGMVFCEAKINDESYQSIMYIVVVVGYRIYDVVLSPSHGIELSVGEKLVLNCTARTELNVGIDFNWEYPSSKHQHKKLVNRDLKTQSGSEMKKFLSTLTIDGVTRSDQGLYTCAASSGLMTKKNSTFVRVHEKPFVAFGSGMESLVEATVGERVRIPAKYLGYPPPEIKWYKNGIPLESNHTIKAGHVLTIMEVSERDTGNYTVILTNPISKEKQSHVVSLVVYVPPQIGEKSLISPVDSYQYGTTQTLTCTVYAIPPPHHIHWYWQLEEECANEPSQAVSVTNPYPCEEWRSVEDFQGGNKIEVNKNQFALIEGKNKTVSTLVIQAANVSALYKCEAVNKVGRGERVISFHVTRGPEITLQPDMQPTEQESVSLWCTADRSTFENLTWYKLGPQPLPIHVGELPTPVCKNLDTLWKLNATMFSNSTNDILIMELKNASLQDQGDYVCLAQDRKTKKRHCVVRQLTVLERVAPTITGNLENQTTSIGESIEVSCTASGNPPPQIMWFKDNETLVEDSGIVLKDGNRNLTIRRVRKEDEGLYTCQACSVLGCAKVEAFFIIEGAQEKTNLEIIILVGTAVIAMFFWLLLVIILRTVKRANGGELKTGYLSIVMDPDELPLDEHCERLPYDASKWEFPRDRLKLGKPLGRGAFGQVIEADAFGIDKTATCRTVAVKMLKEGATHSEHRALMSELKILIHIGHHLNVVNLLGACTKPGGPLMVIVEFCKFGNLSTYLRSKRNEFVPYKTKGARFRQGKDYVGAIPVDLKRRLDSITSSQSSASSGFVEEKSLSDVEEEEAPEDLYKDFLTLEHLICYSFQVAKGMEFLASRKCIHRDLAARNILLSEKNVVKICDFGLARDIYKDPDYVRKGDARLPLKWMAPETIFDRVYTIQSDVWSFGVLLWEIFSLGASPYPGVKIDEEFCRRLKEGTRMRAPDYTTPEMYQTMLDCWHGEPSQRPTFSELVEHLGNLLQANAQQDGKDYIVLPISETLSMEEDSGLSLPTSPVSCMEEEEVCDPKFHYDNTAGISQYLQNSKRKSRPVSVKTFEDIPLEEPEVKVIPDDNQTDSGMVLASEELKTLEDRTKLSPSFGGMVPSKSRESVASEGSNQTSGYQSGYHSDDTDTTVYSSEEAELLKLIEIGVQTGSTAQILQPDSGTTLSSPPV

| IC50 [1] [µM] | IC50 [2] [µM] | fraction unbound [4] | Structure (SMILES) | IC50 [3] [µM] | other results |
| --- | --- | --- | --- | --- | --- |
| 0.2 | 1.58 | 0.11 | CN(C)c1ccc(-c2cc3nccnc3c(NC[C@H]3CNCCO3)n2)cn1 | > 50.1 |  |
| 0.00398 | 0.126 | 0.1 | CN(C)c1ccc(-c2cc3nccnc3c(OC[C@H]3CCCNC3)n2)cn1 | 10 |  |
| 0.0316 | 1.58 | 0.05 | CN(C)c1ccc(-c2cc3nccnc3c(NC[C@H]3CNCCC3(F)F)n2)cn1 | 20 |  |
| 0.0251 | 0.794 | 0.09 | Cc1ccc(-c2cc3nccnc3c(NC[C@H]3CCCNC3)n2)cc1 |  |  |
| 0.0251 | 0.316 | 0.12 | CN(C)c1ccc(-c2cc3nccnc3c(NC[C@@H]3CNCCO3)n2)cn1 | > 50.1 |  |
| 0.2 | > 10 | 0.08 | CN(C)c1ccc(-c2cc3nccnc3c(NCCCCO)n2)cn1 | 31.6 |  |
|  |  |  | Cc1ccc(-c2cc3nccnc3c(NCCCCN)n2)cc1 | 15.8 | IC50 [5]: 1.58 µM; IC50 [6]: 2 µM |
|  |  | 0.21 | c1cnc2c(NC[C@H]3CCCNC3)nc(-c3cc[nH]n3)cc2n1 | > 50.1 |  |
| 0.00794 | 0.794 | 0.06 | CN(C)c1ccc(-c2cc3ncccc3c(NC[C@H]3CCCNC3)n2)cn1 | > 50.1 |  |
| 0.02 | 0.794 | 0.05 | Cc1ccc(-c2cc3ncccc3c(NC[C@H]3CCCNC3)n2)cc1 |  |  |
| 0.0794 | 0.251 | 0.07 | CN(C)c1ccc(-c2cc3nccnc3c(NC[C@H]3CNCCN3C)n2)cn1 | 15.8 |  |
| 0.1 | 1.58 | 0.07 | CN(C)c1ccc(-c2cc3nccnc3c(NCC3CNCC(F)(F)C3)n2)cn1 (racemic) | > 50.1 | IC50 [7]: 0.501 µM; chromatographic logD [8]: 4.2 |
| 0.0158 | 0.316 | 0.08 | CN(C)c1ccc(-c2cc3nccnc3c(NC[C@H]3CCCNC3)n2)cn1 |  |  |
| 0.0251 | 0.501 | 0.09 | CN(C)c1ccc(-c2cc3nccnc3c(OC[C@@H]3CCCNC3)n2)cn1 | 12.6 |  |
| 0.158 | 3.98 | 0.09 | Cc1ccc(-c2cc3nc[nH]c(=O)c3c(NC[C@H]3CCCNC3)n2)cc1 | 7.94 |  |
| 0.2 | 3.98 | 0.09 | Cc1ccc(-c2cc3ncncc3c(NC[C@H]3CCCNC3)n2)cc1 | 10 |  |
| 0.0631 | 0.158 |  | Cn1cc(-c2cc3nccnc3c(NC[C@@H]3CNCCO3)n2)cn1 | > 50.1 | IC50 [9]: 0.251 µM; IC50 [6]: 0.501 µM; inhibition [10]: Dose-dependent effect; inhibition in vivo at 10 mg/kg [11]: 45%; inhibition in vivo at 30 mg/kg [12]: 85%; Activity [13]: Non-Toxic; half-life [14]: 1.7 h; IC50 [15]: 0.251 µM; Activity [16]: Non-Toxic |
| 0.00251 | 0.158 | 0.05 | CN(C)c1ccc(-c2cc3nccnc3c(NC[C@@H]3CNCCC3(F)F)n2)cn1 |  |  |
| 0.158 | 3.98 | 0.04 | CN(C)c1ccc(-c2cc3nccnc3c(NCCC(N)=O)n2)cn1 | > 50.1 |  |

| IC50 [1] [µM] | IC50 [2] [µM] | fraction unbound [4] | Structure (SMILES) | IC50 [3] [µM] | other results |
| --- | --- | --- | --- | --- | --- |
| 0.02 | 1 | 0.08 | Cc1ccc(-c2cc3nccnc3c(NC[C@H]3CCCNC3)n2)s1 | 5.01 |  |
|  |  |  | Cn1cc(-c2cc3nccnc3c(OCC3CNCCC3(F)F)n2)cn1 (racemic) |  | Cmax [17]: 0.028 µg/mL; AUC [18]: 0.099 µg·h/mL; pKa [19]: 7.7 |
| 0.251 | 1 | 0.09 | CN(C)c1ccc(-c2cc3nccnc3c(CCC3CCCNC3)n2)cn1 (racemic) |  | chromatographic logD [8]: 2.4 |
|  | 0.1 |  | CN1CCNC[C@H]1COc1nc(-c2cnn(C)c2)cc2nccnc12 | > 50.1 |  |
| 0.0794 | 1.26 | 0.1 | Cc1ccc(-c2cc3ncn(C)c(=O)c3c(NC[C@H]3CCCNC3)n2)cc1 | 25.1 |  |
| 0.1 | 0.2 |  | CN1CCNC[C@H]1CNc1nc(-c2cnn(C)c2)cc2nccnc12 | > 50.1 |  |
| 0.0316 | 0.126 | 0.25 | Cn1cc(-c2cc3nccnc3c(NC[C@H]3CCCNC3)n2)cn1 | > 50.1 |  |
| 0.0398 | 0.2 | 0.22 | Cn1cc(-c2cc3nccnc3c(OC[C@H]3CCCNC3)n2)cn1 | > 50.1 |  |
| 6.31 |  | 0.41 | O=C1CN(c2cc3nccnc3c(NC[C@H]3CCCNC3)n2)CCN1 |  | IC50 [7]: 7.94 µM; chromatographic logD [8]: 0.6 |
| 0.316 | 2 |  | Cn1cc(-c2cc3nccnc3c(NCC3CNCC(F)(F)C3)n2)cn1 (racemic) | > 50.1 | IC50 [7]: 0.501 µM; Cmax [17]: 0.096 µg/mL; AUC [18]: 0.216 µg·h/mL; pKa [19]: 6.9 |
| 0.0501 | 0.316 | 0.24 | c1cnc2c(NC[C@H]3CCCNC3)nc(-c3cn[nH]c3)cc2n1 | > 50.1 |  |
| 0.00398 | 0.0794 |  | Cn1cc(-c2cc3nccnc3c(NC[C@@H]3CNCCC3(F)F)n2)cn1 | 25.1 |  |
|  | 0.794 |  | Cc1ccc(-c2cc3nccnc3c(NC[C@H]3CCCNC3)n2)o1 | 20 |  |
| 0.00631 | 0.501 | 0.05 | CN(C)c1ccc(-c2cc(NC[C@H]3CCCNC3)c3cccnc3c2)cn1 |  |  |
| 0.126 | > 10 | 0.04 | CN(C)c1ccc(-c2cc3nccnc3c(NCC(F)(F)F)n2)cn1 | > 50.1 | IC50 [7]: 0.0501 µM; chromatographic logD [8]: 5.7 |
|  |  | 0.11 | CN(C)c1ccc(-c2cc3nccnc3c(NCCCCN)n2)cn1 | 39.8 |  |
| 0.158 | 0.631 |  | Cn1cc(-c2cc3nccnc3c(OCC3CNCC(F)(F)C3)n2)cn1 (racemic) | > 50.1 | IC50 [7]: 0.0631 µM; Cmax [17]: 0.148 µg/mL; AUC [18]: 0.296 µg·h/mL; pKa [19]: 7 |
| > 25.1 |  | 0.3 | c1cnc2c(NC[C@H]3CCCNC3)nc(N3CCNCC3)cc2n1 | > 50.1 |  |
| 0.0501 |  | 0.09 | CN(C)c1ccc(-c2cc3nccnc3c(NC[C@@H]3CNCCN3C)n2)cn1 | > 50.1 |  |
